Reference: ChEMBL document CHEMBL3853359, “NO Photoreleaser-Deoxyadenosine and -Bile Acid Derivative Bioconjugates as Novel Potential Photochemotherapeutics” (ACS Med Chem Lett, 2016)
Active and inactive are the calls of the source. No cut-off for these calls is given here.

Experiments:
[1] = Cytotoxicity against human K562 assessed as cell growth inhibition incubated for 72 hrs under dark condition by MTT assay; type: toxicity, cell-based; conditions: for IC50 at 72 h: K562 cells; for growth inhibition (GI): k562, 72 h
Method in brief: (§1)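 MTT read-out after 72 h continuous exposure in the dark. Test concentrations were 10, 25 and 50 μM for K562 leukaemia and HCT116 colon carcinoma cells, and up to 100 μM for normal human skin fibroblasts. IC50 was taken from dose–response curves, as the mean ± SD of three independent experiments.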

[2] = Cytotoxicity against human fibroblasts assessed as cell growth inhibition incubated for 72 hrs under dark condition by MTT assay; type: toxicity, cell-based, Fibroblast; method in brief: as §1
[3] = Cytotoxicity against human HCT116 assessed as cell growth inhibition incubated for 72 hrs under dark condition by MTT assay; type: toxicity, cell-based, HCT-116; conditions: for IC50 at 72 h: HCT116 cells; for growth inhibition (GI): hct-116, 72 h; method in brief: as §1
[4] = Stability of the compound in phosphate buffer at 50 uM and pH 7.4 under dark condition; type: physicochemical; conditions: pH 7.4, 50 µM
Method in brief: (§2)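 NO was monitored directly in real time with an amperometric NO electrode (nanomolar sensitivity). Samples were 50 μM solutions in 10 mM phosphate buffer, pH 7.4, with 0.5% DMSO, kept in the dark and then illuminated with visible light (λ = 420 nm, 1.5 mW cm–2).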

[5] = Induction of NO release in phosphate buffer at 50 uM and pH 7.4 upon 1.5 mW/cm2 visible-light irradiation; type: physicochemical; conditions: pH 7.4, 50 µM; method in brief: as §2
[6] = Photoreactivity of the compound in phosphate buffer assessed as photobleaching of visible band at 50 uM and pH 7.4 upon 7 mW/cm2 of light-irradiation measured up to 70 mins; type: physicochemical; conditions: pH 7.4, 70 min
Method in brief: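 50 μM solutions in 10 mM phosphate buffer, pH 7.4, with 0.5% DMSO were irradiated at λ = 420 nm, 7 mW cm–2, from 0 to 70 min. Absorption spectral changes were recorded, and kinetic profiles were followed at λmax and fitted linearly.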

HCT-116 = test: (§3) Photocytotoxicity against human HCT116 cells assessed as cell growth inhibition incubated for 72 hrs after exposure to 7 mW/cm2 of light-irradiation for 40 mins by MTT assay; type: functional, cell-based
Method in brief: (§4)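 HCT116 cells with compound were irradiated with visible light (λ = 420 nm, 7 mW cm–2) for 40 min, then incubated to 72 h. Growth inhibition was read by MTT. IC50 was taken from dose–response curves, as the mean ± SD of three independent experiments.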

[7] = as §3; type: functional, cell-based; conditions: HCT-116, light or radiation study; method in brief: as §4
[8] = Ratio of cytotoxicity against human HCT116 cells assessed as cell growth inhibition at 50 uM incubated for 72 hrs under dark condition by MTT assay to photocytotoxicity against human HCT116 cells assessed as cell growth inhibition at 50 uM incubated for 72 hrs after exposure to 7 mW/cm2 of light-irradiation for 40 mins by MTT assay

| Stability [4] | Activity [5] | Activity [6] | SMILES | IC50 at 72 h [1] [µM] | IC50 at 72 h [2] [µM] | IC50 at 72 h [3] [µM] | growth inhibition (GI) [1] | growth inhibition (GI) [3] | Activity (HCT-116) | IC50 [7] [µM] | Ratio [8] |
| --- | --- | --- | --- | --- | --- | --- | --- | --- | --- | --- | --- |
| – | – | – | C[C@H](CCC(=O)O)[C@H]1CC[C@H]2[C@@H]3[C@H](O)C[C@@H]4C[C@H](n5cc(CCCNc6ccc([N+](=O)[O-])c(C(F)(F)F)c6)nn5)CC[C@]4(C)[C@H]3CC[C@]12C | 24 | 32 | 21 | – | – | – | – | – |
| Stable | Active | – | C[C@H](CCC(=O)O)[C@H]1CC[C@H]2[C@@H]3[C@@H](O)C[C@@H]4C[C@H](n5cc(CCCNc6ccc([N+](=O)[O-])c(C(F)(F)F)c6)nn5)CC[C@]4(C)[C@H]3CC[C@]12C | 31.6 | > 100 | 14 | Dose-dependent effect | Dose-dependent effect | – | – | – |
| Stable | Active | Active | Nc1ncnc2c1nc(SCCCCCNc1ccc([N+](=O)[O-])c(C(F)(F)F)c1)n2[C@H]1C[C@H](O)[C@@H](CO)O1 | 68.1 | > 100 | 66.2 | Dose-dependent effect | Dose-dependent effect | Active | 31 | 2 |
